# Ecoli tolC: E. coli tolC mutant growth inhibition | E. coli BW25113 tolC mutant growth, OD615 | growth inhibition, % at 10 µM (by protocol) | 65,000 compounds, 2.2% hits;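 active = growth inhibition at or above a cutoff equal to the mean over every tested compound plus 3 SD, cut at about 60% in these data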;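 note: growth measured after 20 h incubation at 37 °C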
#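 Test system: E. coli BW25113 ΔtolC::kan bacteria | Medium: Kanamycin-containing LB broth (50 µg/mL) | Dosing: One dose of 10 µM final | Times: 20 h incubation with compound, 37 °C | Detection: Optical density read at 615 nm | Read-out basis: Percent growth inhibition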
# E coli WT exp: E. coli BW25113 growth inhibition, expanded screen. growth inhibition, % at 100 µM. AID 710. 98,000 compounds, 0.15% hits. OD600 absorbance;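 active = growth inhibition above about 50% at one test dose, limit read from the data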;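 note: growth measured after 20 h incubation at 37 °C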
# PostGolgi yeast: growth inhibition of a yeast mutant, post-Golgi transport screen; post-Golgi transport phenotypic cell assay; inhibition, % at 10 µM; 98,000 compounds, 0.9% hits;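 note: yeast cells grown in 1536-well plates; yeast grown about 18 h at 30C before absorbance read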
# PostGolgi ctrl: inhibits growth of the yeast control strain. efflux-deficient yeast background strain, growth absorbance A615, 16 h. inhibition, % at 10 µM. AID 738. 98,000 compounds, 5% hits
# EphB4 antag: antagonists of human EphB4-ephrin-B2 interaction; inhibition, % at 7 µM; 97,000 compounds, 0.15% hits; EphB4 LBD / TNYL-RAW-Alexa532 peptide, fluorescence polarization; AID 720;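 active = inhibition above the screen-wide mean inhibition plus 3 SD, cut at about 15% in these data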;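 note: 0% = DMSO wells and 100% = excess unlabeled TNYL-RAW peptide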
# An asterisk follows results filed as active; . = no result given. Shown are actives, neighbours in structure and some others; about 6% of the full set was active somewhere. Cut-off read from the data, not from the text of the source, unless noted: active = inhibition above about 30%; inactive = the rest.
SMILES,Ecoli tolC,E coli WT exp,PostGolgi yeast,PostGolgi ctrl,EphB4 antag
Cn1c2c(c(=O)n(C)c1=O)C1(C(=O)Nc3ccccc31)C(C#N)=C(N)O2 (centres undefined),.,3.0,0.9,5.1,-2.7
O=C(Oc1ccc(Cl)c2ccccc12)N1CCCCC1,.,2.0,4.2,16.2,-5.1
CC(=O)CC(c1ccc([N+](=O)[O-])cc1)c1c(O)c2ccccc2oc1=O (centres undefined),.,9.0,1.1,11.1,4.5
N/C(Cc1ccc(Cl)cc1)=N\OC(=O)c1ccc2ccccc2c1,.,-2.0,21.1,81.0*,5.8
CCOc1ccc(N(CC(=O)NCC2CCCO2)S(=O)(=O)c2ccc(SC)cc2)cc1 (centres undefined),.,3.0,-6.6,6.8,-10.3
COC(=O)c1ccc2c(=O)n(CCN3CCOCC3)c(SCC(=O)NC3CCCCC3)nc2c1,-10.9,.,.,.,.
O=S(=O)(Cc1ccccc1)N1CCCC(c2nc(-c3ccc(F)cc3)no2)C1 (centres undefined),-15.6,-4.0,2.2,33.4*,-4.1
O=C(Nc1cccc(Cl)c1)N(CCN1CCOCC1)Cc1ccccc1F,.,22.0,0.3,6.6,-7.5
O=C(CNC(=O)c1cccs1)NCC(=O)OCc1ccc(Cl)cc1,.,5.0,-0.8,31.6*,5.9
O=C(COC(=O)Cc1ccc(S(=O)(=O)N2CCCCC2)s1)Nc1ccc2c(c1)OCO2,4.1,0.0,-3.5,36.3*,-5.5
O=C1OC(Oc2ccccc2)(c2ccccc2)c2ccccc21 (centres undefined),.,-2.0,2.1,32.4*,-2.3
O=C(CSc1nc2ccccc2c(=O)n1Cc1ccco1)N1CCN(c2ccccc2)CC1,30.0,-12.0,0.6,35.7*,-1.4
Cc1nc2ccccc2n1-c1ccccc1,4.5,9.0,-1.0,21.3,1.9
C=CCn1c(=O)c2c3c(sc2n2c(Nc4ccc(OC)cc4)nnc12)CCCC3,15.2,-9.0,4.6,32.7*,0.4
CCOc1ccccc1C(=O)NC(C(=O)OCC(=O)Nc1nnc(-c2ccccc2)o1)C(C)C (centres undefined),86.8*,4.0,20.2,5.5,7.6
CCc1ccc(NC(=O)C2(c3ccccc3)CC2(Cl)Cl)cc1 (centres undefined),.,-7.0,-2.2,30.7*,-0.7
Cc1cc(C)cc(NC(=O)c2ccc(Cn3nc(C)c(Cl)c3C)o2)c1,.,.,.,.,4.0
Cc1cc(N2CCCCCC2)nc(-c2ccccc2O)n1,80.8*,0.0,1.1,34.2*,5.7
COc1ccc(F)cc1S(=O)(=O)N1CC(C)CC(C)C1 (centres undefined),.,11.0,9.6,9.7,2.2
C=CCOc1ccc(C2C(C(=O)c3ccco3)=C(O)C(=O)N2Cc2cccnc2)cc1 (centres undefined),1.2,4.0,-3.7,25.2,-9.4
O=C(CCc1ccccc1)N1CCN(c2ccc(Cl)cc2)CC1,.,11.0,12.4,5.3,4.5
CC(C)COC(=O)Cn1cnc2ccc(Br)cc2c1=O,-4.5,2.0,-1.2,1.9,-2.7
COC(=O)c1c(NC(=O)Cc2cccs2)sc2c1CCCC2,69.9*,-14.0,1.3,13.9,2.9
CO/N=C/c1ccc(Sc2ccccc2)c([N+](=O)[O-])c1,.,6.0,2.2,6.5,-3.1
COc1cccc(-c2cc(C(F)(F)F)nc(NCc3ccco3)n2)c1,0.9,0.0,-0.6,32.7*,0.4
SMILES,Ecoli tolC,E coli WT exp,PostGolgi yeast,PostGolgi ctrl,EphB4 antag
O=c1n(Cc2ccc(Cl)cc2)c2sc3c(c2c2ncnn12)CCCC3,74.8*,-3.0,16.5,92.6*,-3.3
O=c1c2ccccc2nc2n1CCN2Cc1ccc(Cl)cc1,8.5,6.0,3.3,24.5,.
Cc1ccc(CNC(=O)c2ccc(Cn3nc(C)c(Cl)c3C)o2)cc1,54.5,0.0,104.3*,100.5*,-0.3
CCOC(=O)CSC1=C(C#N)C(c2ccco2)C(C(=O)Nc2cccc(C(F)(F)F)c2)=C(C)N1 (centres undefined),61.2*,-10.0,-1.5,96.6*,-5.3
N#CC1=C(N)Oc2cc(Nc3ccccc3)ccc2C1c1ccncc1 (centres undefined),.,-4.0,-1.4,12.5,7.4
Cc1[nH]c2ccccc2c1C(=O)CSc1nc2cc(S(=O)(=O)N3CCCCC3)ccc2o1,19.5,-15.0,12.4,9.4,3.2
CCn1cc(C(=O)OCC(=O)OC2CC(C)CCC2C(C)C)c(=O)c2ccc(C)nc21 (centres undefined),84.3*,10.0,-8.2,15.3,1.1
COCCNC(=O)c1c(NC(=O)c2nc(SC)ncc2Cl)sc2c1CCCC2,.,-6.0,-1.2,5.1,-4.3
CSCSC1=C(C#N)C(c2ccc(Cl)cc2)C(C(C)=O)=C(C)N1 (centres undefined),96.0*,-19.0,0.8,0.1,5.0
Cc1ccccc1C1C(C#N)=C2NC(=O)c3c(sc4c3CCCCC4)N2C2=C1C(=O)CC(C)(C)C2 (centres undefined),.,-15.0,11.4,40.9*,0.4
CCn1c(SCC(=O)N2CCN(c3ccc(F)cc3)CC2)nc2ccccc2c1=O,12.4,-4.0,1.9,37.4*,-1.2
O=c1c2cc(-c3ccccc3)sc2ncn1-n1cccc1,.,-7.0,15.0,5.3,-0.8

# High-throughput results: PubChem BioAssay, several laboratories
